Screening data as filed in PubChem BioAssay.
NR2E3 ag-1: inhibitors of NR2E3-RetCOR corepressor binding, primary screen, NR2E3 agonist project, biochemical, TR-FRET, GST-NR2E3, biotin-RetCOR; Photoreceptor-specific nuclear receptor (Homo sapiens), Q9Y5X4; 1536-well; inhibition of corepressor binding, % at 4.78 µM; actives 0.12% (n = 320,000); AID 2300, 2010;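 active = percent inhibition above the cutoff of mean plus 3 SD of all tested compounds, set per screening campaign, cut at about 20% in these data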
Target sequence (Q9Y5X4 whole entry, looked up): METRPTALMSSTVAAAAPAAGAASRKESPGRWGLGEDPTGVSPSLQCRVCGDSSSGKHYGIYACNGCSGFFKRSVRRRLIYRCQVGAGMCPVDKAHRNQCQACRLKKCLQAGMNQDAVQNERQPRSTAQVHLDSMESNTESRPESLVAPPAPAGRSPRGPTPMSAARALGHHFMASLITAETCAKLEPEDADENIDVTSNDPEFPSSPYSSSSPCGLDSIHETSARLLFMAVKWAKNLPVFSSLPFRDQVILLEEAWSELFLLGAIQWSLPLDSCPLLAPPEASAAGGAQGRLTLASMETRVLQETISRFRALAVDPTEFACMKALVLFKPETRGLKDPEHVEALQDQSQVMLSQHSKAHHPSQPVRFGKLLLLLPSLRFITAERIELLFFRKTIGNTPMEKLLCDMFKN
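Material: NR2E3–RetCOR corepressor complex / Incubation: Compound–protein incubation for 5 h at 4 °C / Dosing: compound at 4.8 µM, single dose / Detection: time-resolved FRET / Benchmarks: high control biotin, low control 0.6% DMSO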
SKN-1 inh: suppressors of acrylamide-induced Pgst-4::GFP reporter in worms, primary screen, SKN-1 inhibitor project, whole organism, uHTS, GFP/RFP fluorescence ratio, strain VP596 | C. elegans VP596 Pgst-4::GFP/RFP ratio, 24 h | inhibition, % at 21.8 µM | actives 0.49% (n = 360,000);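 active = interference check ratio from 0.5 to 1.5 plus GFP to RFP signal ratio inhibition reaching or exceeding a fixed threshold, cut at about 30% in these data, passing the limit was not always enough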
Rev-erbA mod: modulators of Rev-erb alpha DNA binding, primary screen, biochemical, FITC-DNA, fluorescence polarization, uHTS; Nuclear receptor subfamily 1 group D member 1 (Homo sapiens), P20393; Rev-erbα–FITC-DNA binding, 90 min; activity, % at 10 µM; actives 0.79% (n = 370,000); AID 1259318, 2017;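 active = activity above about 14%, limit read from the data; passing the limit was not always enough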
MT1-MMP act inh: blockers of MT1-MMP proenzyme processing, primary screen, HT1080 RFP-PRO-GFP cells, GFP/RFP fluorescence. actives 0.061% (n = 360,000). Matrix metalloproteinase-14 (Homo sapiens), P50281. GFP/RFP ratio fluorescence, overnight; percent of plate control window, DMSO zero. GFP/RFP ratio change, % at 20 µM;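 active = GFP/RFP ratio change of at least 30% with cell ATP level not reduced by more than half and red fluorescence within 50% of control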
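system = RFP-PRO-GFP reporter HT1080 cells | dosing = 20 µM single dose, 1% DMSO | timing = overnight cell settling, then overnight compound exposure, 37 °C, 5% CO2 | read-out basis = GFP/RFP fluorescence ratio | controls = DMSO and RFP-L50D-GFP cell wells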
NR2E3 ag-2: NR2E3 agonists in two-hybrid cells, primary screen, cell-based, luminescence, CHO-S, Gal4-NCOR/VP16-NR2E3; luciferase; inhibition of corepressor binding, % at 3.98 µM; actives 0.35% (n = 360,000);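 active = inhibition above the mean of all tested compounds plus 3 SD, cut at about 70% in these data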;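 note: higher means lower luciferase signal from less NR2E3 corepressor binding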
PG9 Ab binder: binders of HIV-1 gp120 antibody PG9, primary screen, biochemical, TR-FRET | HIV-1 gp120 / PG9 antibody interaction | TR-FRET gp120-PG9 antibody binding | inhibition, % at 6.7 µM | actives 0.43% (n = 360,000); in the data active = inhibition above about 8.5%
PG9 binder conf: binders of anti-gp120 antibody PG9, confirmation, biochemical, TR-FRET; shares compounds with PG9 Ab binder; AID 651571, 2012; actives 90% (n = 1,500); inhibition, % at 6.7 µM; TR-FRET PG9 antibody binding; in the data active = inhibition above about 9%
PGV04 counter: binders of control antibody PGV04, counter-screen for PG9 antibody binder project, biochemical, TR-FRET, distinct HIV envelope site; inhibition, % at 6.7 µM; shares compounds with PG9 Ab binder; AID 651604, 2012; TR-FRET PGV04 antibody-gp120 binding; actives 95% (n = 1,500); in the data active = inhibition above about 9.5%
PG9 bind DR: small-molecule binders of antibody PG9, dose response, biochemical, TR-FRET, HIV-1 gp120 antibody; shares compounds with PG9 Ab binder; TR-FRET PG9 antibody-gp120 binding inhibition; IC50, µM; 95 tested, under 10 active; AID 651848, 2012; in the data active = IC50 below about 10 µM
PGV04 binding DR: binders of control antibody PGV04, dose response, counter-screen for PG9 antibody binder project, biochemical, TR-FRET, distinct HIV envelope site; shares compounds with PG9 Ab binder; TR-FRET binding to control antibody PGV04; IC50, µM; actives 20% (n = 95)
PG126 DR counter: binders of control antibody PG126, dose response, counter-screen for PG9 antibody binder project, biochemical, TR-FRET, distinct HIV envelope site | shares compounds with PG9 Ab binder | actives 20% (n = 95) | AID 651939, 2012 | TR-FRET binding to antibody PG126, counterscreen | IC50, µM
Each line names hits and unclear results; the compound was inactive in the other large screens (follow-up assays come after a bar, where shown). Most compounds without a hit are left out; they make up all but 1.9% or so of the library. Cut-off read from the data, not from the text of the source, unless noted: active = IC50 below about 9 µM; inactive = the rest.

O=C(COc1ncnc2cc([N+](=O)[O-])ccc12)N(CCc1ccccc1)Cc1ccccc1	PG9 Ab binder 16 | PG9 binder conf 26 | PGV04 counter 41
O=C(CSc1ccc2nnc(-c3cccc(F)c3)n2n1)N1CCCc2ccccc21	PG9 Ab binder 9.1 | PG9 binder conf 18 | PGV04 counter 39
COc1ccc2c(C)cc(=S)[nH]c2c1	PG9 Ab binder 19 (no result: NR2E3 ag-1) | PG9 binder conf 8.6 | PGV04 counter 9.5
C=CCn1c(O)c(N=NC(=S)Nc2ccc(OC)cc2)c2ccccc21	none
COc1ccc(C(=O)/C=C/Nc2ccccn2)c(OC)c1	none
O=C(NCc1cccnc1)c1cnc2sccn2c1=O	none
Cc1ccc(S(=O)(=O)N(C)Cc2cc3cc(C)ccc3[nH]c2=O)cc1	PG9 Ab binder 17 | PG9 binder conf 28 | PGV04 counter 44
CCN(CC)C(=O)Oc1ccc(Cl)c2ccccc12	none
Nc1[nH]c(C(=O)c2ccccc2)c(-c2cccc3ccccc23)c1C(=O)NCc1ccc(F)c(F)c1	none (no result: NR2E3 ag-1, SKN-1 inh, MT1-MMP act inh, NR2E3 ag-2)
CC1(C)c2ssc(=S)c2-c2ccccc2N1C(=O)CSC1=NCCS1	none
CCOc1cccc(NC(=O)CSc2nc(C)c3c(c2C#N)CCCC3)c1	PG9 Ab binder 12 | PG9 binder conf 16 | PGV04 counter 29
CC1(C)Cc2nc3oc4c(=S)nc[nH]c4c3cc2CO1	PG9 Ab binder 19 | PG9 binder conf 11 | PGV04 counter 12
Cc1csc(NC(=O)COc2ccc3c(C)cc(=O)oc3c2)n1	PG9 Ab binder 15 | PG9 binder conf 21 | PGV04 counter 30
CCOC(=O)c1sc(NC(=O)c2cc(-c3ccc(C)cc3)nc3ccccc23)c(C#N)c1C	none
Cc1ccc2nc(SCC(=O)NCc3ccco3)c(C#N)cc2c1	PG9 Ab binder 13 | PG9 binder conf 11 | PGV04 counter 18
O=C(Nc1ccc(Br)cn1)c1cccc(C(=O)Nc2ccc(Br)cn2)c1	PG9 Ab binder 12 | PG9 binder conf 41 | PGV04 counter 55
COCCCN1C(=O)C(=O)/C(=C(/O)c2ccc(OC(C)C)cc2)C1c1cccnc1 (stereo unspecified)	PG9 Ab binder 10 | PG9 binder conf 14 | PGV04 counter 19
COc1cc(-n2c(C)cc(O)cc2=O)ccc1Cl	none (no result: NR2E3 ag-1, SKN-1 inh, MT1-MMP act inh, NR2E3 ag-2)
O=C(CSc1nnc(-c2c[nH]c3ccccc23)o1)c1ccc(-c2ccccc2)cc1	PG9 Ab binder 18 | PG9 binder conf 22 | PGV04 counter 43
CCCCC[n+]1ccn(-c2nc3ccccc3nc2[N-]S(=O)(=O)c2ccccc2)c1	none
COC(=O)C1CN(Cc2ccccc2)CCS(=O)(=O)N1Cc1ccccc1F (stereo unspecified)	none (no result: NR2E3 ag-1, SKN-1 inh, MT1-MMP act inh, NR2E3 ag-2, PG9 Ab binder)
Cc1cccc(C=NNc2cc(C)c3cccc(C)c3n2)n1	none (no result: NR2E3 ag-1, SKN-1 inh, MT1-MMP act inh, NR2E3 ag-2)
COC(=O)Nc1nc(-c2ccccc2)c(C(=O)c2ccccc2)s1	PG9 Ab binder 20 | PG9 binder conf 19 | PGV04 counter 19 | PG9 bind DR inactive | PGV04 binding DR inactive | PG126 DR counter inactive
CCOC(=O)CCCNC(=O)OCCCN1CCC2(CCC(c3ccccc3)CC2)C1=O (stereo unspecified)	none (no result: NR2E3 ag-1, SKN-1 inh, MT1-MMP act inh, NR2E3 ag-2, PG9 Ab binder)
C=CCN1[C@@H](CC(C)C)COc2cccc(N3CCSCC3)c2S1(=O)=O	none (no result: NR2E3 ag-1, SKN-1 inh, MT1-MMP act inh, NR2E3 ag-2, PG9 Ab binder)
COc1ccc(OC)c(S(=O)(=O)Nc2ccc(C(C)=O)cc2)c1	PG9 Ab binder 8.6 | PG9 binder conf 21 | PGV04 counter 19 | PG9 bind DR inactive | PGV04 binding DR inactive | PG126 DR counter inactive
CCOC(=O)c1cc2sccc2n1CC(=O)Nc1ccc(OC)cc1	PG9 Ab binder 12 | PG9 binder conf 16 | PGV04 counter 31
CCc1cc2cc(C(=O)N3CCN(c4ccccc4)CC3)sc2s1	PG9 Ab binder 20 | PG9 binder conf 36 | PGV04 counter 40
Cc1ccccc1NC(=O)Nc1nc2ccc(S(C)(=O)=O)cc2s1	PG9 Ab binder 11 | PG9 binder conf 12 | PGV04 counter 28
CCN(C(=O)c1ccccc1)c1ccc([N+](=O)[O-])cc1	none
CCCN1C2CCCC1CC(NC(=O)c1ccc(Br)cc1)C2 (stereo unspecified)	none
CC(=O)c1ccc(N2CCN(S(=O)(=O)c3cccc(S(=O)(=O)N4CCOCC4)c3)CC2)cc1	PG9 Ab binder 16 | PG9 binder conf 18 | PGV04 counter 27
